Reference: ChEMBL document CHEMBL1157930, “Design, synthesis, biological evaluation and computational investigation of novel inhibitors of dihydrofolate reductase of opportunistic pathogens” (Bioorg Med Chem, 2010)

How the values were obtained:
[1] = molecular target: T1, Bifunctional dihydrofolate reductase-thymidylate synthase (Toxoplasma gondii) (UniProt Q07422); assay: Inhibition of Toxoplasma gondii DHFR by continuous spectrophotometric assay
T1 sequence (whole entry): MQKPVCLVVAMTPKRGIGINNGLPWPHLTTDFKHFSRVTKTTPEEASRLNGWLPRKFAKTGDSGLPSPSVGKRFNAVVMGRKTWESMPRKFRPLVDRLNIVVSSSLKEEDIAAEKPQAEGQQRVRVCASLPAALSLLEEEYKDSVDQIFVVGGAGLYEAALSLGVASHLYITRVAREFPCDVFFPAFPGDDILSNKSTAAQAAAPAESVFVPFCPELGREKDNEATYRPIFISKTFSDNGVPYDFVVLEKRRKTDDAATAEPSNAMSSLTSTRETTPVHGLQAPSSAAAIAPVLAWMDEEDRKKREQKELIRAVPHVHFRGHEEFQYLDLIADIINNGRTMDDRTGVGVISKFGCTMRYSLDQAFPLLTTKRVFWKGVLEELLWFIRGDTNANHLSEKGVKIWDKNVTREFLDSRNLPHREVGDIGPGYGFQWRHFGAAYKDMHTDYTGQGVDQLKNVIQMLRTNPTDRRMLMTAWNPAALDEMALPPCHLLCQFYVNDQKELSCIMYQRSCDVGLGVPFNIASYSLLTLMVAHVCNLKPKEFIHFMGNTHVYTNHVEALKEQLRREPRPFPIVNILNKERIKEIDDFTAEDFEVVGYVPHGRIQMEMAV
Procedure, shortened: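 Toxoplasma gondii DHFR was assayed continuously by spectrophotometry, following NADPH oxidation at 340 at 37 °C with saturating substrate and cofactor, in triplicate. […]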

[2] = molecular target: T2, Dihydrofolate reductase (Rattus norvegicus) (UniProt Q920D2); assay: Inhibition of rat liver DHFR at IC50 by continuous spectrophotometric assay
T2 sequence (whole entry): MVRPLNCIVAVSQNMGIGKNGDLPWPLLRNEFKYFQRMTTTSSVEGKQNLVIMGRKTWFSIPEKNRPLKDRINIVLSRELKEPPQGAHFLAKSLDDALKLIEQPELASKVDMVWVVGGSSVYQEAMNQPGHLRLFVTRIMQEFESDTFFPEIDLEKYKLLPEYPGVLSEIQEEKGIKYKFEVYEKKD
Procedure, shortened: (§1)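 Continuous spectrophotometric assay of pathogen (pc, tg, ma) or rat liver DHFR. NADPH oxidation was followed at 340, at 37 °C, with substrate and cofactor both saturating. […]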

[3] = molecular target: T3, Dihydrofolate reductase (Pneumocystis carinii) (UniProt P16184); assay: Inhibition of Pneumocystis carinii DHFR at IC50 by continuous spectrophotometric assay; procedure, shortened: as §1
T3 sequence (whole entry): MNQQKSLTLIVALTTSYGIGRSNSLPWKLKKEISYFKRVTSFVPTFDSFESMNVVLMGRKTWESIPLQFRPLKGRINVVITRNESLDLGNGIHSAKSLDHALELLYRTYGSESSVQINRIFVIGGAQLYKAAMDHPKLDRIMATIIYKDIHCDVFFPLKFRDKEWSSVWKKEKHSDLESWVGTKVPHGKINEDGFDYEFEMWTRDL

[4] = molecular target: T1, Bifunctional dihydrofolate reductase-thymidylate synthase (Toxoplasma gondii); assay: Inhibition of Toxoplasma gondii DHFR at IC50 by continuous spectrophotometric assay; design: concentration or dose not given beside the values; procedure, shortened: as §1
[5] = molecular target: T4, Dihydrofolate reductase (Mycobacterium avium) (UniProt O30463); assay: Inhibition of Mycobacterium avium DHFR at IC50 by continuous spectrophotometric assay; procedure, shortened: as §1
T4 sequence (whole entry): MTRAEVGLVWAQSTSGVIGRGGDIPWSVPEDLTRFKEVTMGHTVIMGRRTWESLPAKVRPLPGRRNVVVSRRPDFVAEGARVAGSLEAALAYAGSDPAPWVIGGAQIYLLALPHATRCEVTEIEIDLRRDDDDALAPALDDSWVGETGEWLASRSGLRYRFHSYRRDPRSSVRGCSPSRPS

[6] = Selectivity ratio of IC50 for rat liver DHFR to IC50 for Pneumocystis carinii DHFR
Procedure, shortened: (§2)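 The ratio is rat liver DHFR IC50 divided by pathogen DHFR IC50. Both IC50s come from triplicate continuous spectrophotometric assays following NADPH oxidation at 37 °C, with substrate and cofactor saturating.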

[7] = Selectivity ratio of IC50 for rat liver DHFR to IC50 for Toxoplasma gondii DHFR; procedure, shortened: as §2
[8] = Selectivity ratio of IC50 for rat liver DHFR to IC50 for Mycobacterium avium DHFR; procedure, shortened: as §2

Row | Structure (SMILES) | Activity [1] [µM] | inhibition [2] [%] | inhibition [3] [%] | inhibition [4] [%] | inhibition [5] [%] | IC50 selectivity ratio (rat liver / P. carinii DHFR) [6] | Ratio IC50 [7] | Ratio IC50 [8]
1 | COc1cc(COc2cc(N)nc(N)n2)cc(OC)c1OC | 145 | 12 | 0 | 10 | 12 |  |  | 
2 | Nc1ncc(CNc2cccc3ccccc23)c(N)n1 | 22.1 |  |  |  | 9 | 0.85 | 5.78 | 
3 | Nc1ncc(CN2c3ccccc3CCc3ccccc32)c(N)n1 | 0.14 |  |  |  |  | 1.89 | 11.5 | 14.4
4 | Nc1nc(N)c2nc(CN3c4ccccc4C=Cc4ccccc43)cnc2n1 | 0.043 |  |  |  |  |  | 102 | 367
5 | Nc1ncc(CN2c3ccccc3C=Cc3ccccc32)c(N)n1 | 8.07 | 15 |  |  |  | > 5 | > 16 | > 20
6 | Nc1cc(OCCN2c3ccccc3C=Cc3ccccc32)nc(N)n1 | 3.35 | 39 |  |  |  |  | > 35.8 | > 51.4
7 | Cc1ccc(COc2ccc(C(=O)/C=C/c3cnc(N)nc3N)cc2)cc1 | 117 | 0 | 2 | 10 | 4 |  |  | 
8 | CN(Cc1cnc(N)nc1N)c1cccc2ccccc12 | 3.49 |  |  |  |  | 4.79 | 52.7 | 209
9 | Nc1nc(N)nc(CN2c3ccccc3Sc3ccc(Cl)cc32)n1 | 397 | 8 |  |  | 5 |  |  | 
10 | COc1ccc(C(=O)/C=C/c2cnc(N)nc2N)cc1 | 151 |  | 4 | 15 | 14 |  |  | 
11 | Nc1ncc(CSc2nc3ccccc3o2)c(N)n1 | 160 |  |  |  |  | 14.5 | 3.25 | 22.5
12 | Nc1ncc(COS(=O)(=O)c2ccc3ccccc3c2)c(N)n1 | 124 | 0 |  | 13 | 15 | > 15.7 |  | 
13 | Nc1nc(N)nc(CN2c3ccccc3Sc3ccccc32)n1 | 143 | 16 |  | 15 | 4 |  |  | 
14 | COc1ccc(NCc2cnc(N)nc2N)cc1 | 44 | 0 |  | 7 | 0 |  |  | 
15 | Nc1nc(N)nc(CN2c3ccccc3CCc3ccccc32)n1 | 140 | 0 |  | 10 | 9 |  |  | 
16 | Nc1nc(N)c2cc(COC(=O)c3c4ccccc4cc4ccccc34)ccc2n1 | 0.67 |  |  |  |  | 0.43 | 0.31 | 0.21
